Active and inactive are the calls of the source. The calls are words filed in the database; no cut-off is given here.
Assays:
[1] = test system: SMMC-7721; experiment: Cytotoxicity against human SMMC7721 cells after 72 hrs by MTT assay; format: functional, cell-based; conditions: SMMC-7721, 72 h
[2] = test system: MCF7; experiment: Cytotoxicity against human MCF7 cells after 72 hrs by MTT assay; format: functional, cell-based; conditions: MCF7, 72 h
[3] = test system: MGC-803; experiment: Cytotoxicity against human MGC803 cells after 72 hrs by MTT assay; format: functional, cell-based; conditions: MGC-803, 72 h
[4] = Cytotoxicity against human EC9706 cells after 72 hrs by MTT assay; format: functional, cell-based; conditions: EC9706, 72 h
[5] = test system: MGC-803; experiment: Cell cycle arrest in human MGC803 cells assessed as accumulation at G2/M phase at 1 uM after 24 hrs by propidium iodide staining-based flow cytometry; format: functional
Outline: (§1)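 Exponentially growing MGC-803 cells (5×10^5) treated at 0, 0.25, 0.5 or 1.0 µmol/L for 12 or 24 h; cells collected, fixed in ice-cold 70% ethanol, treated with buffer containing RNAse A and 0.1% Triton X-100, stained with PI; DNA content analysed by flow cytometry to give percentages of cells in G1, S and G2/M phases.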

[6] = test system: MGC-803; experiment: Cell cycle arrest in human MGC803 cells assessed as reduction in G1 phase accumulation after 12 to 24 hrs by propidium iodide staining-based flow cytometry; format: functional; outline: as §1
[7] = test system: MGC-803; experiment: Cell cycle arrest in human MGC803 cells assessed as accumulation at G2/M phase at 0.25 uM after 12 hrs by propidium iodide staining-based flow cytometry; format: functional; outline: as §1
[8] = test system: MGC-803; experiment: Cell cycle arrest in human MGC803 cells assessed as accumulation at G2/M phase at 0.5 uM after 12 hrs by propidium iodide staining-based flow cytometry; format: functional; outline: as §1
[9] = test system: HEK293; experiment: Cytotoxicity against human HEK293 cells up to 55 uM after 72 hrs by MTT assay; format: cell-based; conditions: hek293, 72 h
Outline: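 HEK293 cells seeded at 5×10^3 per well, grown 24 h at 37°C, then medium replaced with compound-containing medium over a concentration range; 72 h exposure; MTT (5 mg/mL stock) added for 4 h at 37°C, formazan dissolved in DMSO, absorbance read at 570 nm. Triplicate per concentration, experiment repeated three times.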

[10] = test system: MGC-803; experiment: Cell cycle arrest in human MGC803 cells assessed as accumulation at S phase at 1 uM after 12 hrs by propidium iodide staining-based flow cytometry; format: functional; outline: as §1
[11] = test system: MGC-803; experiment: Cell cycle arrest in human MGC803 cells assessed as accumulation at G0/G1 phase at 1 uM after 24 hrs by propidium iodide staining-based flow cytometry; format: functional; outline: as §1
[12] = test system: MGC-803; experiment: Cell cycle arrest in human MGC803 cells assessed as reduction in S phase accumulation after 12 to 24 hrs by propidium iodide staining-based flow cytometry; format: functional; outline: as §1
[13] = test system: MGC-803; experiment: Cell cycle arrest in human MGC803 cells assessed as accumulation at G0/G1 phase at 0.5 uM after 12 hrs by propidium iodide staining-based flow cytometry; format: functional; outline: as §1
[14] = test system: MGC-803; experiment: Cell cycle arrest in human MGC803 cells assessed as accumulation at S phase at 0.25 uM after 12 hrs by propidium iodide staining-based flow cytometry; format: functional; outline: as §1
[15] = test system: MGC-803; experiment: Induction of apoptosis in human MGC803 cells assessed as nuclear shrinkage at 0.25 to 1 uM after 12 hrs by Hoechst 33258 staining-based fluorescence microscopy; format: functional, cell-based
Outline: (§2)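 MGC-803 cells seeded at 8×10^3 cells/well, treated 12 h at 0, 0.25, 0.5 or 1.0 µmol/L; cells collected, fixed, stained 20 min with Hoechst 33258, washed with PBS; nuclear shrinkage, chromatin condensation, intense fluorescence and fragmentation scored by fluorescence microscopy.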

[16] = test system: MGC-803; experiment: Cell cycle arrest in human MGC803 cells assessed as accumulation at G0/G1 phase at 0.25 uM after 24 hrs by propidium iodide staining-based flow cytometry; format: functional; outline: as §1
[17] = test system: MGC-803; experiment: Induction of apoptosis in human MGC803 cells assessed as chromatin condensation at 0.25 to 1 uM after 12 hrs by Hoechst 33258 staining-based fluorescence microscopy; format: functional, cell-based; outline: as §2
[18] = test system: MGC-803; experiment: Cell cycle arrest in human MGC803 cells assessed as accumulation at G0/G1 phase at 1 uM after 12 hrs by propidium iodide staining-based flow cytometry; format: functional; outline: as §1
[19] = test system: MGC-803; experiment: Cell cycle arrest in human MGC803 cells assessed as accumulation at G2/M phase at 0.5 uM after 24 hrs by propidium iodide staining-based flow cytometry; format: functional; outline: as §1
[20] = test system: MGC-803; experiment: Cell cycle arrest in human MGC803 cells assessed as accumulation at S phase at 1 uM after 24 hrs by propidium iodide staining-based flow cytometry; format: functional; outline: as §1
[21] = test system: MGC-803; experiment: Cell cycle arrest in human MGC803 cells assessed as accumulation at S phase at 0.25 uM after 24 hrs by propidium iodide staining-based flow cytometry; format: functional; outline: as §1
[22] = test system: MGC-803; experiment: Cell cycle arrest in human MGC803 cells assessed as accumulation at S phase at 0.5 uM after 24 hrs by propidium iodide staining-based flow cytometry; format: functional; outline: as §1
[23] = test system: MGC-803; experiment: Cell cycle arrest in human MGC803 cells assessed as accumulation at S phase at 0.5 uM after 12 hrs by propidium iodide staining-based flow cytometry; format: functional; outline: as §1
[24] = test system: MGC-803; experiment: Cell cycle arrest in human MGC803 cells assessed as accumulation at G2/M phase at 1 uM after 12 hrs by propidium iodide staining-based flow cytometry; format: functional; outline: as §1
[25] = test system: MGC-803; experiment: Cell cycle arrest in human MGC803 cells assessed as accumulation at G0/G1 phase at 0.5 uM after 24 hrs by propidium iodide staining-based flow cytometry; format: functional; outline: as §1
[26] = test system: MGC-803; experiment: Cell cycle arrest in human MGC803 cells assessed as accumulation at G2/M phase after 12 to 24 hrs by propidium iodide staining-based flow cytometry; format: functional; outline: as §1
[27] = test system: MGC-803; experiment: Induction of apoptosis in human MGC803 cells assessed as nuclear fragmentation at 0.25 to 1 uM after 12 hrs by Hoechst 33258 staining-based fluorescence microscopy; format: functional, cell-based; outline: as §2
[28] = test system: MGC-803; experiment: Cell cycle arrest in human MGC803 cells assessed as accumulation at G2/M phase at 0.25 to 1 uM by propidium iodide staining-based flow cytometry; format: functional; conditions: TDE = time-dependent effect; outline: as §1
[29] = test system: MGC-803; experiment: Cell cycle arrest in human MGC803 cells assessed as accumulation at G2/M phase at 0.25 uM after 24 hrs by propidium iodide staining-based flow cytometry; format: functional; outline: as §1
[30] = test system: MGC-803; experiment: Cell cycle arrest in human MGC803 cells assessed as reduction in G1 phase accumulation at 0.25 to 1 uM by propidium iodide staining-based flow cytometry; format: functional; conditions: TDE = time-dependent effect; outline: as §1
[31] = test system: MGC-803; experiment: Cell cycle arrest in human MGC803 cells assessed as accumulation at G0/G1 phase at 0.25 uM after 12 hrs by propidium iodide staining-based flow cytometry; format: functional; outline: as §1
[32] = test system: MGC-803; experiment: Cell cycle arrest in human MGC803 cells assessed as reduction in S phase accumulation at 0.25 to 1 uM by propidium iodide staining-based flow cytometry; format: functional; conditions: TDE = time-dependent effect; outline: as §1

CC(C)NC(=O)N1CCN(C(=S)SCc2cn(Cc3ccc(Cl)cc3)nn2)CC1
IC50 [1]: > 128 µM
IC50 [2]: > 128 µM
IC50 [3]: 19.9 µM
IC50 [4]: 25.6 µM

Cc1ccc(Cn2cc(CSC(=S)N3CCN(C(=O)NC(C)C)CC3)nn2)cc1
IC50 [1]: > 128 µM
IC50 [2]: 4.63 µM
IC50 [3]: 16.6 µM
IC50 [4]: > 128 µM

CCNC(=O)N1CCN(C(=S)SCc2cn(Cc3ccc(F)cc3)nn2)CC1
IC50 [1]: 44.4 µM
IC50 [2]: 3.66 µM
IC50 [3]: 2.17 µM
IC50 [4]: 27.8 µM

CC(C)NC(=O)N1CCN(C(=S)SCc2cn(Cc3ccccc3F)nn2)CC1
Activity [5]: 74.95%
Activity [6]: Dose-dependent effect
Activity [7]: 21.86%
Activity [8]: 50.35%
Activity [9]: Non-toxic
Activity [10]: 39.11%
Activity [11]: 2.99%
Activity [12]: Dose-dependent effect
Activity [13]: 19.1%
Activity [14]: 39.06%
IC50 [1]: 7.13 µM
Activity [15]: Active
Activity [16]: 31.47%
Activity [17]: Active
Activity [18]: 6.02%
Activity [19]: 68.71%
Activity [20]: 15.66%
Activity [21]: 35.96%
Activity [22]: 17.4%
Activity [23]: 26.26%
Activity [24]: 59.86%
Activity [25]: 10.9%
Activity [26]: Dose-dependent effect
Activity [27]: Active
Activity [28]: tde
IC50 [2]: 1.86 µM
Activity [29]: 32.93%
Activity [30]: tde
Activity [31]: 38.7%
Activity [32]: tde
IC50 [3]: 1.62 µM
IC50 [4]: 20.8 µM

O=C(NC1CCCCC1)N1CCN(C(=S)SCc2cn(Cc3ccccc3F)nn2)CC1
IC50 [1]: > 128 µM
IC50 [2]: 85 µM
IC50 [3]: 36.5 µM
IC50 [4]: 84.9 µM

COc1cc(Cn2cc(CSC(=S)N3CCN(C(N)=O)CC3)nn2)cc(OC)c1OC
IC50 [1]: > 128 µM
IC50 [2]: > 128 µM
IC50 [3]: > 128 µM
IC50 [4]: > 128 µM

CCN(C)C(=O)N1CCN(C(=S)SCc2cn(Cc3ccc(C)cc3)nn2)CC1
IC50 [1]: > 128 µM
IC50 [2]: 40.1 µM
IC50 [3]: 8.27 µM
IC50 [4]: 70.6 µM

NC(=O)N1CCN(C(=S)SCc2cn(Cc3ccc(Cl)cc3)nn2)CC1
IC50 [1]: > 128 µM
IC50 [2]: > 128 µM
IC50 [3]: > 128 µM
IC50 [4]: > 128 µM

O=c1[nH]cc(F)c(=O)[nH]1 [FLUOROURACIL]
IC50 [1]: 26.7 µM
IC50 [2]: 7.33 µM
IC50 [3]: 7.14 µM
IC50 [4]: 0.32 µM

CCN(C)C(=O)N1CCN(C(=S)SCc2cn(Cc3cc(OC)c(OC)c(OC)c3)nn2)CC1
IC50 [1]: > 128 µM
IC50 [2]: 68.5 µM
IC50 [3]: 85.7 µM
IC50 [4]: > 128 µM

COc1cc(Cn2cc(CSC(=S)N3CCN(C(=O)NC(C)C)CC3)nn2)cc(OC)c1OC
IC50 [1]: > 128 µM
IC50 [2]: > 128 µM
IC50 [3]: > 128 µM
IC50 [4]: > 128 µM

CCNC(=O)N1CCN(C(=S)SCc2cn(Cc3ccccc3F)nn2)CC1
IC50 [1]: > 128 µM
IC50 [2]: 5.76 µM
IC50 [3]: 2.83 µM
IC50 [4]: 23.7 µM

Cc1ccc(Cn2cc(CSC(=S)N3CCN(C(N)=O)CC3)nn2)cc1
IC50 [1]: > 128 µM
IC50 [2]: > 128 µM
IC50 [3]: 29.9 µM
IC50 [4]: > 128 µM

CCNC(=O)N1CCN(C(=S)SCc2cn(Cc3ccc(OC)cc3)nn2)CC1
IC50 [1]: > 128 µM
IC50 [2]: 97.6 µM
IC50 [3]: > 128 µM
IC50 [4]: > 128 µM

Source: ChEMBL document CHEMBL2390884, “Design, synthesis and antiproliferative activity studies of novel 1,2,3-triazole-dithiocarbamate-urea hybrids” (Eur J Med Chem, 2013)
